The nature of assay [1]: Antiinflammatory activity in human neutrophils assessed as inhibition of FMLP/cytochalasin B-induced superoxide anion generation by measuring superoxide dismutase-inhibitable reduction of ferricytochrome c preincubated for 5 mins followed by FMLP/cytochalasin B-induction by spectrophotometric analysis. Type of assay: functional, cell-based. The conditions noted are these: Neutrophil. The method in brief:
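Neutrophils isolated from healthy donor venous blood (20−30 years old) by dextran sedimentation, Ficoll Hypaque centrifugation and hypotonic erythrocyte lysis, kept at 4 °C in Ca2+-free HBSS pH 7.4. Cells (6 × 10^5 cells/mL) with 0.5 mg/mL ferricytochrome c and 1 mM Ca2+, 37 °C 2 min; compound or 0.1% DMSO 5 min; CB 1 μg/mL 3 min; FMLP 100 nM. A550 followed continuously, ±SOD 100 U/mL; IC50, mean ± SEM, n = 3 or 4.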

Assay [2] can be described thus: Antiinflammatory activity in human neutrophils assessed as inhibition of fMLP/CB-induced elastase release using MeO-Suc-Ala-Ala-Pro-Val-p-nitroanilide as elastase substrate preincubated for 5 mins followed by fMLP/CB-induction. Type of assay: functional, cell-based. Particulars: Neutrophil. The method in brief:
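Donor neutrophils (dextran/Ficoll/hypotonic lysis, held at 4 °C in Ca2+-free HBSS pH 7.4) at 6 × 10^5 cells/mL, equilibrated with 100 μM MeO-Suc-Ala-Ala-Pro-Val-p-nitroanilide at 37 °C for 2 min. Compound or 0.1% DMSO vehicle added for 5 min, then activated with FMLP 100 nM plus CB 0.5 μg/mL. A405 read continuously. IC50 given as mean ± SEM, n = 3 or 4.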

For `COc1cc2ccc3cc(O)ccc3c2c(OC)c1O`, the IC50 (as a rule, the concentration that inhibits the measured activity by half) in assay [1] was found to be 2600 nM; in assay [2], 4900 nM.
The matching figures for `COc1c(Cc2ccc(O)cc2)c(O)c(Cc2ccc(O)cc2)c2c1-c1ccc(O)cc1CC2`: 1100 nM and 1800 nM.
The matching figures for `COc1cc(O)c(Cc2ccc(O)cc2)c(CCc2cccc(O)c2)c1Cc1ccc(O)cc1`: 700 nM and 700 nM.
In the case of `COc1cc(O)cc(CCc2cccc(O)c2)c1Cc1ccc(O)cc1`, the IC50 was found to be 1700 nM in assay [1] and 2800 nM in assay [2].
In the same order, the values of `COc1cc(O)c(-c2c(O)cc3c(c2OC)-c2ccc(O)cc2CC3)c2c1-c1ccc(O)cc1CC2` are 1800 nM and 1400 nM.
In the same order, the values of `COc1cc(O)cc(CCc2ccccc2)c1` are 6500 nM and > 10000 nM.
Regarding `COc1cc(O)c(Cc2ccc(O)cc2)c2ccc3cc(O)ccc3c12`, the IC50 in assay [1] came out at 500 nM; in assay [2] it was 900 nM.
The matching figures for `CC(C)C[C@@](O)(CC(=O)OCc1ccc(O[C@@H]2O[C@H](CO)[C@@H](O)[C@H](O)[C@H]2O)cc1)C(=O)OCc1ccc(O[C@@H]2O[C@H](CO)[C@@H](O)[C@H](O)[C@H]2O)cc1`: > 10000 nM and > 10000 nM.
The matching figures for `COc1cc(O)cc(CCc2cccc(O)c2)c1-c1c(OC)cc(O)c2c1CCc1cc(O)ccc1-2`: 400 nM and 600 nM.
In the same order, the values of `COc1cc(O)cc2c1-c1cc(-c3c(O)cc(OC)c4c3ccc3cc(O)ccc34)c(O)cc1CC2` are 4200 nM and 1200 nM.
`COc1cc(CCc2cccc(O)c2)cc(O)c1-c1c(O)cc(OC)c2c1CCc1cc(O)ccc1-2`: the IC50 in assay [1] is 4900 nM; in assay [2], > 10000 nM.
In the same order, the values of `COc1cc2c(ccc3cc(O)c(OC)c(OC)c32)cc1O` are 2000 nM and 2100 nM.
In the same order, the values of `COc1cc(O)c(Cc2ccc(O)cc2)c2c1-c1ccc(O)cc1CC2` are 200 nM and 2000 nM.
`CCOCc1ccc(O)cc1`: the 50% inhibitory concentration (IC50) in assay [1] and in assay [2] was > 10000 nM throughout.
For the compound `COc1cc(O)cc2c1-c1cc(-c3c(O)cc(OC)c4c3CCc3cc(O)ccc3-4)c(O)cc1CC2`, the results for the IC50 in assay [1] and in assay [2] were 1500 nM and 500 nM, respectively.
The matching figures for `COc1c(O)cc2ccc3c(Cc4ccc(O)cc4)c(O)ccc3c2c1OC`: 1400 nM and 1300 nM.
Take `COc1c(O)c(-c2c(O)c(OC)c(OC)c3c2CCc2cc(O)ccc2-3)c2c(c1OC)-c1ccc(O)cc1CC2`: the IC50 in assay [1] was 2500 nM; in assay [2], > 10000 nM.
Turning to `COc1cc2c(cc1O)CCc1cc(O)c(OC)c(OC)c1-2`, the IC50 turned out to be 200 nM in assay [1] and 5700 nM in assay [2].
In the same order, the values of `COc1cccc(CCc2c(Cc3ccc(O)cc3)c(O)cc(OC)c2Cc2ccc(O)cc2)c1` are 6300 nM and 4200 nM.
The matching figures for `COc1cc2c(ccc3c(-c4c(O)cc(OC)c5c4ccc4cc(O)ccc45)c(O)cc(OC)c32)cc1O`: 1900 nM and 1700 nM.
With `COc1cc(CCc2cccc(O)c2)cc(O)c1Cc1ccc(O)cc1`, the IC50 in assay [1] worked out at 2200 nM; in assay [2] it was 900 nM.
As to `COc1cc2c(cc1O)CCc1c(-c3c(O)cc(OC)c4c3CCc3cc(O)ccc3-4)c(O)cc(OC)c1-2`, the figures for the IC50 in assay [1] and in assay [2] were 2400 nM and 700 nM, respectively.
In the case of `COc1cc2ccc3c(-c4c(O)cc(OC)c5c4ccc4cc(O)c(OC)cc45)c(O)cc(OC)c3c2cc1O`, the IC50 in assay [1] is 2800 nM; in assay [2], 1600 nM.
Take `COc1cc(O)c(Cc2ccc(O)cc2)c(CCc2cccc(O)c2)c1`: the IC50 was 3600 nM in assay [1] and 2200 nM in assay [2].
`COc1cc(CCc2cccc(O)c2)c(Cc2ccc(O)cc2)c(O)c1Cc1ccc(O)cc1`: the IC50 in assay [1] and in assay [2] was 1100 nM throughout.
For the compound `COc1cc(O)c(-c2c(O)c(Cc3ccc(O)cc3)c3c(c2OC)-c2ccc(O)cc2CC3)c2c1-c1ccc(O)cc1CC2`, the IC50 in assay [1] is 200 nM; in assay [2], 400 nM.
Turning to `COc1c(Cc2ccc(O)cc2)c(O)cc2c1-c1ccc(O)cc1CC2`, the IC50 in assay [1] came out at 200 nM; in assay [2], 2000 nM.
The matching figures for `COc1c(O)c(Cc2ccc(O)cc2)c2ccc3cc(O)ccc3c2c1OC`: 1600 nM and 1900 nM.
Regarding `COc1cc2c(ccc3c(-c4c(O)cc(OC)c5c4ccc4cc(O)c(OC)cc45)c(O)cc(OC)c32)cc1O`, the results for the IC50 in assay [1] and in assay [2] were 1500 nM and 300 nM, respectively.
In the same order, the values of `CC[C@@H](CC[C@@H](C)[C@H]1CC[C@H]2[C@@H]3CC=C4C[C@@H](O[C@@H]5O[C@H](CO)[C@@H](O)[C@H](O)[C@H]5O)CC[C@]4(C)[C@H]3CC[C@]12C)C(C)C` are > 10000 nM and > 10000 nM.
In the same order, the values of `COc1cccc(CCc2cc(O)cc(OC)c2)c1` are 6500 nM and > 10000 nM.
On to `COc1cc(O)cc2c1-c1ccc(O)cc1CC2`, for which the IC50 is 400 nM in assay [1] and > 10000 nM in assay [2].
In the same order, the values of `COC1=CC(=O)C2=C(CCc3cc(O)ccc32)C1=O` are > 10000 nM and > 10000 nM.
The matching figures for `O=Cc1ccc(O)cc1` [4-HYDROXYBENZALDEHYDE]: > 10000 nM and 3300 nM.
As to `COc1cc(O)cc(CCc2cccc(O)c2)c1` [BATATASIN III], the IC50 in assay [1] was 900 nM; in assay [2], 4700 nM.
In the same order, the values of `COc1cc(O)c(-c2c(O)cc(OC)c3c2ccc2cc(O)ccc23)c2ccc3cc(O)ccc3c12` [CIRRHOPETALANTHIN] are 1400 nM and 600 nM.
For `COc1cc(O)c(-c2c(O)cc(OC)c3c2ccc2cc(O)ccc23)c2c1-c1ccc(O)cc1CC2` [CIRRHOPETALANTHRIN], the IC50 stood at 900 nM in assay [1] and 600 nM in assay [2].
In the same order, the values of `COc1c(O)cc2c(c1OC)-c1ccc(O)cc1CC2` [ERIANTHRIDIN] are 300 nM and 2000 nM.
In the same order, the values of `COc1cc(O)cc(CCc2ccc(O)c(OC)c2)c1` [GIGANTOL] are 2100 nM and 3200 nM.
In the same order, the values of `CC[C@H](Nc1ncnc2[nH]cnc12)c1nc2cccc(F)c2c(=O)n1-c1ccccc1` [IDELALISIB] are 100 nM and 300 nM.
With `COc1c(O)cc2ccc3cc(O)ccc3c2c1OC` [NUDOL], the IC50 in assay [1] is 1700 nM; in assay [2], > 10000 nM.

Source of the values: ChEMBL document CHEMBL3865837, “Chemical Constituents of the Rhizomes of Bletilla formosana and Their Potential Anti-inflammatory Activity” (J Nat Prod, 2016).
